ChEMBL document CHEMBL3352113, “Cytoprotective pyridinol antioxidants as potential therapeutic agents for neurodegenerative and mitochondrial diseases” (Bioorg Med Chem, 2014)
The source made the active and inactive calls. The calls are words filed in the database; no cut-off is given here.

System: Lymphocyte
Assay: Cytoprotective activity in human lymphocytes obtained from FRDA patient assessed as viable cells after 16 hrs by trypan blue exclusion assay
Format: functional, cell-based
Conditions: not given
In short: (§1)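 Lymphocytes from FRDA or Leigh's syndrome patients, grown in RPMI-1640 with 15% fetal calf serum and 2 mM glutamine, kept in log phase. Test agents at 0.1, 0.5 and 2.5 µM; diethyl maleate (DEM) added to deplete glutathione and induce oxidative stress. Viability expressed relative to untreated cells (100%). Values are mean ± SD/SEM as tabulated.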

Row | SMILES | Activity
1 | CCCCCCCCCCc1nc(N(C)C)c(C)c(C)c1O | Dose-dependent effect
2 | CCCCCCCCCCCCCCCCc1nc(N2CCC2)c(C)c(C)c1O | Dose-dependent effect

System: Lymphocyte
Assay: Cytoprotective activity in human lymphocytes obtained from Leigh's syndrome patient assessed as viable cells at 0.5 uM after 16 hrs by trypan blue exclusion assay
Format: functional
Conditions: read-out: Activity
In short: as §1

Row | SMILES | viability at 0.5 µM
3 | CCCCCCCCCCc1nc(N(C)C)c(C)c(C)c1O | 77%
4 | CCCCCCCCCCCCCCCCc1nc(N2CCC2)c(C)c(C)c1O | 82%

Species on record: Bos taurus
Assay: Inhibition of bovine heart mitochondrial NADH oxidase complex I/III/IV assessed as remaining activity at 1 uM by spectrophotometry relative to untreated control
Conditions: not given

Row | SMILES | Activity
5 | CCCCCCCCCCc1nc(N(C)C)c(C)c(C)c1O | 35%
6 | CCCCCCCCCCCCCCCCc1nc(N2CCC2)c(C)c(C)c1O | 93%

System: Lymphocyte
Assay: Increase in ATP production in CoQ10-deficient lymphocytes (unknown origin) assessed as cellular ATP level at 10 uM after 48 hrs using luciferin-luciferase reaction by bioluminescence assay relative to control
Format: functional
Conditions: not given
In short: (§2)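 CoQ10-deficient lymphocyte line GM17932 grown in glucose-free RPMI 1640 with 25 mM galactose, 2 mM glutamine and 10% dialyzed FBS, forcing oxidative phosphorylation. Incubated with compounds at 5, 10 or 25 µM for 48 h. Total intracellular ATP measured by luciferin–luciferase reaction, expressed as % of untreated control.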

Row | SMILES | Activity
7 | CCCCCCCCCCc1nc(N(C)C)c(C)c(C)c1O | 52%
8 | CCCCCCCCCCCCCCCCc1nc(N2CCC2)c(C)c(C)c1O | 70%

System: Lymphocyte
Assay: Increase in ATP production in CoQ10-deficient lymphocytes (unknown origin) assessed as cellular ATP level at 25 uM after 48 hrs using luciferin-luciferase reaction by bioluminescence assay relative to control
Format: functional
Conditions: not given
In short: as §2

Row | SMILES | Activity
9 | CCCCCCCCCCc1nc(N(C)C)c(C)c(C)c1O | 13%
10 | CCCCCCCCCCCCCCCCc1nc(N2CCC2)c(C)c(C)c1O | 38%

Species on record: Bos taurus
Assay: Inhibition of bovine heart mitochondrial NADH oxidase complex I/III/IV assessed as remaining activity at 10 uM by spectrophotometry relative to untreated control
Conditions: not given

Row | SMILES | Activity
11 | CCCCCCCCCCc1nc(N(C)C)c(C)c(C)c1O | 13%
12 | CCCCCCCCCCCCCCCCc1nc(N2CCC2)c(C)c(C)c1O | 95%

System: not listed separately
Assay: Metabolic stability in bovine liver microsomes at 25 uM after 30 mins by reverse phase HPLC analysis
Format: ADME, Bos taurus
Conditions: cattle, read-out: Stability
In short: (§3)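 Compounds incubated 30 min with activated bovine liver microsomes. Remaining parent compound quantified by reversed-phase HPLC and expressed as % recovered; mean ± SD.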

Row | remaining at 0.5 h, 25 µM | SMILES
13 | 70% | CCCCCCCCCCc1nc(N(C)C)c(C)c(C)c1O
14 | 95% | CCCCCCCCCCCCCCCCc1nc(N2CCC2)c(C)c(C)c1O

System: Lymphocyte
Assay: Increase in ATP production in CoQ10-deficient lymphocytes (unknown origin) assessed as cellular ATP level at 5 uM after 48 hrs using luciferin-luciferase reaction by bioluminescence assay relative to control
Format: functional
Conditions: not given
In short: as §2

Row | SMILES | Activity
15 | CCCCCCCCCCc1nc(N(C)C)c(C)c(C)c1O | 89%
16 | CCCCCCCCCCCCCCCCc1nc(N2CCC2)c(C)c(C)c1O | 92%

System: Lymphocyte
Assay: Inhibition of oxidative stress-induced mitochondrial membrane depolarization in diethyl maleate-treated human lymphocytes obtained from FRDA patient assessed as cells with intact mitochondrial membrane potential at 100 nM pretreated for 16 hrs using TMRM by FACS analysis (reference value: 95%)
Format: functional
Parameters: scale not given: the % may be the effect or the level left
Conditions: not given

Row | SMILES | Activity
17 | CCCCCCCCCCc1nc(N(C)C)c(C)c(C)c1O | 65%
18 | CCCCCCCCCCCCCCCCc1nc(N2CCC2)c(C)c(C)c1O | 54%

System: Lymphocyte
Assay: Cytoprotective activity in human lymphocytes obtained from FRDA patient assessed as viable cells at 2.5 uM after 16 hrs by trypan blue exclusion assay
Format: functional
Conditions: read-out: Activity
In short: as §1

Row | SMILES | viability at 2.5 µM
19 | CCCCCCCCCCc1nc(N(C)C)c(C)c(C)c1O | 87%
20 | CCCCCCCCCCCCCCCCc1nc(N2CCC2)c(C)c(C)c1O | 87%

Species on record: Bos taurus
Assay: Inhibition of bovine heart mitochondrial NADH oxidase complex I/III/IV assessed as remaining activity at 5 uM by spectrophotometry relative to untreated control
Conditions: not given

Row | SMILES | Activity
21 | CCCCCCCCCCc1nc(N(C)C)c(C)c(C)c1O | 28%
22 | CCCCCCCCCCCCCCCCc1nc(N2CCC2)c(C)c(C)c1O | 94%

System: Lymphocyte
Assay: Inhibition of ROS generation in diethyl maleate-treated human lymphocytes obtained from FRDA patient compound pretreated at 100 to 500 nM for 16 hrs using DCFH-DA by FACS analysis
Format: functional, cell-based
Conditions: not given
In short: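 FRDA lymphocytes pretreated with compounds at 100, 250 and 500 nM for 16 h, then given DEM for 80 min to raise ROS. Stained with DCFH-DA for 15 min, then DCF fluorescence read by flow cytometry. Reported as % ROS scavenging; mean ± SEM of three experiments run in duplicate.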

Row | SMILES | inhibition
23 | CCCCCCCCCCc1nc(N(C)C)c(C)c(C)c1O | Active
24 | CCCCCCCCCCCCCCCCc1nc(N2CCC2)c(C)c(C)c1O | Active

System: Lymphocyte
Assay: Cytoprotective activity in human lymphocytes obtained from Leigh's syndrome patient assessed as viable cells after 16 hrs by trypan blue exclusion assay
Format: functional, cell-based
Conditions: not given
In short: as §1

Row | SMILES | Activity
25 | CCCCCCCCCCc1nc(N(C)C)c(C)c(C)c1O | Dose-dependent effect
26 | CCCCCCCCCCCCCCCCc1nc(N2CCC2)c(C)c(C)c1O | Dose-dependent effect

System: Lymphocyte
Assay: Cytoprotective activity in human lymphocytes obtained from Leigh's syndrome patient assessed as viable cells at 0.1 uM after 16 hrs by trypan blue exclusion assay
Format: functional
Conditions: read-out: Activity
In short: as §1

Row | SMILES | viability at 0.1 µM
27 | CCCCCCCCCCc1nc(N(C)C)c(C)c(C)c1O | 6%
28 | CCCCCCCCCCCCCCCCc1nc(N2CCC2)c(C)c(C)c1O | 13%

System: Lymphocyte
Assay: Inhibition of oxidative stress-induced mitochondrial membrane depolarization in diethyl maleate-treated human lymphocytes obtained from FRDA patient assessed as cells with intact mitochondrial membrane potential at 250 nM pretreated for 16 hrs using TMRM by FACS analysis (reference value: 95%)
Format: functional
Parameters: scale not given: the % may be the effect or the level left
Conditions: not given

Row | SMILES | Activity
29 | CCCCCCCCCCc1nc(N(C)C)c(C)c(C)c1O | 82%
30 | CCCCCCCCCCCCCCCCc1nc(N2CCC2)c(C)c(C)c1O | 68%

System: Lymphocyte
Assay: Cytoprotective activity in human lymphocytes obtained from Leigh's syndrome patient assessed as viable cells at 2.5 uM after 16 hrs by trypan blue exclusion assay
Format: functional
Conditions: read-out: Activity
In short: as §1

Row | SMILES | viability at 2.5 µM
31 | CCCCCCCCCCc1nc(N(C)C)c(C)c(C)c1O | 79%
32 | CCCCCCCCCCCCCCCCc1nc(N2CCC2)c(C)c(C)c1O | 81%

System: Lymphocyte
Assay: Inhibition of lipid peroxidation in diethyl maleate-treated human lymphocytes obtained from FRDA patient at 100 to 250 nM after 16 hrs using C11-BODIPY581/591 by FACS analysis
Format: functional, cell-based
Conditions: not given
In short: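 FRDA lymphocytes depleted of glutathione with DEM, probed with C11-BODIPY581/591. Green (oxidized) fluorescence read by flow cytometry at 490/510 nm. Median mean fluorescence taken relative to untreated control and converted to % lipid peroxidation scavenging; mean ± SEM, n = 3.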

Row | SMILES | inhibition
33 | CCCCCCCCCCc1nc(N(C)C)c(C)c(C)c1O | Active
34 | CCCCCCCCCCCCCCCCc1nc(N2CCC2)c(C)c(C)c1O | Active

Species on record: Bos taurus
Assay: Inhibition of bovine heart mitochondrial NADH oxidase complex I/III/IV assessed as remaining activity by spectrophotometry relative to untreated control
Conditions: not given

Row | SMILES | inhibition
35 | CCCCCCCCCCc1nc(N(C)C)c(C)c(C)c1O | Dose-dependent effect
36 | CCCCCCCCCCCCCCCCc1nc(N2CCC2)c(C)c(C)c1O | Dose-dependent effect

System: Lymphocyte
Assay: Cytoprotective activity in human lymphocytes obtained from FRDA patient assessed as viable cells at 0.1 uM after 16 hrs by trypan blue exclusion assay
Format: functional
Conditions: read-out: Activity
In short: as §1

Row | SMILES | viability at 0.1 µM
37 | CCCCCCCCCCc1nc(N(C)C)c(C)c(C)c1O | 36%
38 | CCCCCCCCCCCCCCCCc1nc(N2CCC2)c(C)c(C)c1O | 54%

System: Lymphocyte
Assay: Inhibition of oxidative stress-induced mitochondrial membrane depolarization in diethyl maleate-treated human lymphocytes obtained from FRDA patient assessed as cells with intact mitochondrial membrane potential at 500 nM pretreated for 16 hrs using TMRM by FACS analysis (reference value: 95%)
Format: functional
Parameters: scale not given: the % may be the effect or the level left
Conditions: not given

Row | SMILES | Activity
39 | CCCCCCCCCCc1nc(N(C)C)c(C)c(C)c1O | 90%
40 | CCCCCCCCCCCCCCCCc1nc(N2CCC2)c(C)c(C)c1O | 85%

System: Lymphocyte
Assay: Cytoprotective activity in human lymphocytes obtained from FRDA patient assessed as viable cells at 0.5 uM after 16 hrs by trypan blue exclusion assay
Format: functional
Conditions: read-out: Activity
In short: as §1

Row | SMILES | viability at 0.5 µM
41 | CCCCCCCCCCc1nc(N(C)C)c(C)c(C)c1O | 74%
42 | CCCCCCCCCCCCCCCCc1nc(N2CCC2)c(C)c(C)c1O | 70%

System: Lymphocyte
Assay: Inhibition of oxidative stress-induced mitochondrial membrane depolarization in diethyl maleate-treated human lymphocytes obtained from FRDA patient assessed as cells with intact mitochondrial membrane potential pretreated for 16 hrs using TMRM by FACS analysis
Format: functional, cell-based
Conditions: not given

Row | SMILES | inhibition
43 | CCCCCCCCCCc1nc(N(C)C)c(C)c(C)c1O | Dose-dependent effect

System: not listed separately
Assay: Drug metabolism in bovine liver microsomes at 25 uM after 30 mins by reverse phase HPLC analysis
Format: ADME, Bos taurus
Conditions: cattle, read-out: Drug metabolism
In short: as §3

Row | metabolised at 0.5 h, 25 µM | SMILES
44 | 25% | CCCCCCCCCCc1nc(N(C)C)c(C)c(C)c1O
